Experimental data reported in ChEMBL document CHEMBL1146147, “Study on synthesis and biological activity of a galactosylated piperazinyl porphyrin” (Bioorg Med Chem Lett, 2006).
Values after ≈ are worked out from the molar mass of the structure shown.

What was measured:
[1] = Anticancer activity against human HNE1 cells at 6.25 ug/ml after 18 hrs by MTT assay; format: functional
Summary of the method: (§1)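 Human tumour cells (Bel-7404 liver, MCG stomach, HNE1 nasopharyngeal) exposed to compound in solution for 18 h at 37 °C under air with 5% CO2, either kept in the dark or irradiated at 650 nm, 20 J/cm². Viability read by MTT; activity reported as percent cell death.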

[2] = Anticancer activity against human HNE1 cells by MTT assay; format: functional; settings: read-out: ID50 (the source's name)
Summary of the method: (§2)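 MTT assay of human tumour cell lines (Bel-7404 liver, MCG stomach, HNE1 nasopharyngeal carcinoma) run in the absence of light. ID50 is taken as the concentration giving 50% cell death, in ug/ml.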

BEL-7404 tumor cell line [3] = test: Anticancer activity against human Bel7404 cells with irradiation at 6.25 ug/ml after 18 hrs by MTT assay; format: functional
Summary of the method: (§3)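 Human tumour cells (Bel-7404, MCG, HNE1) incubated 18 h with compound at 6.25 ug/ml at 37 °C in air with 5% CO2. Cells irradiated at 650 nm, 20 J/cm²; parallel wells kept unirradiated. Cell death rate read by MTT.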

[4] = Partition coefficient of the compound; format: ADME; settings: octanol/water
Summary of the method: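 Compound distributed between the two non-miscible solvents octanol and water. Reported as the octanol/water partition ratio.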

[5] = Anticancer activity against human MCG cells at 6.25 ug/ml after 18 hrs by MTT assay; format: functional; summary of the method: as §1
BEL-7404 tumor cell line [6] = test: Anticancer activity against human Bel7404 cells by MTT assay; format: functional; settings: read-out: ID50 (the source's name); summary of the method: as §2
[7] = Anticancer activity against human MCG cells by MTT assay; format: functional; settings: read-out: ID50 (the source's name); summary of the method: as §2
BEL-7404 tumor cell line [8] = test: Anticancer activity against human Bel7404 cells at 6.25 ug/ml after 18 hrs by MTT assay; format: functional; summary of the method: as §1
[9] = Anticancer activity against human MCG cells with irradiation at 6.25 ug/ml after 18 hrs by MTT assay; format: functional; summary of the method: as §3
[10] = Anticancer activity against human HNE1 cells with irradiation at 6.25 ug/ml after 18 hrs by MTT assay; format: functional; summary of the method: as §3

Row | Structure (SMILES) | Activity [1] [%] | IC50 [2] [µg/mL] | Activity (BEL-7404 tumor cell line [3]) [%] | Ratio [4] | Activity [5] [%] | IC50 (BEL-7404 tumor cell line [6]) [µg/mL] | IC50 [7] [µg/mL] | Activity (BEL-7404 tumor cell line [8]) [%] | Activity [9] [%] | Activity [10] [%]
1 | O=C([C@H](O)[C@@H](O)[C@H](O[C@@H]1O[C@H](CO)[C@H](O)[C@H](O)[C@H]1O)[C@H](O)CO)N1CCN(c2ccc(-c3c4nc(c(-c5ccc(N6CCN(C(=O)[C@H](O)[C@@H](O)[C@H](O[C@@H]7O[C@H](CO)[C@H](O)[C@H](O)[C@H]7O)[C@H](O)CO)CC6)cc5)c5ccc([nH]5)c(-c5ccc(N6CCN(C(=O)[C@H](O)[C@@H](O)[C@H](O[C@@H]7O[C@H](CO)[C@H](O)[C@H](O)[C@H]7O)[C@H](O)CO)CC6)cc5)c5nc(c(-c6ccc(N7CCN(C(=O)[C@H](O)[C@@H](O)[C@H](O[C@@H]8O[C@H](CO)[C@H](O)[C@H](O)[C@H]8O)[C@H](O)CO)CC7)cc6)c6ccc3[nH]6)C=C5)C=C4)cc2)CC1 | 19 | 33 (≈ 14.3 µM) | 96 | 18 | 19 | 29 (≈ 12.5 µM) | 35 (≈ 15.1 µM) | 19 | 96 | 96
2 | Nc1ccc(-c2c3nc(c(-c4ccc(N)cc4)c4ccc([nH]4)c(-c4ccc(N)cc4)c4nc(c(-c5ccc(N)cc5)c5ccc2[nH]5)C=C4)C=C3)cc1 |  | 28 (≈ 41.5 µM) |  | 42 |  | 33 (≈ 48.9 µM) | 24 (≈ 35.6 µM) |  |  | 
3 | O=c1[nH]cc(F)c(=O)[nH]1 [FLUOROURACIL] | 29 |  |  |  | 29 |  |  | 29 |  | 
4 | O=C([C@H](O)[C@@H](O)[C@H](O[C@@H]1O[C@H](CO)[C@H](O)[C@H](O)[C@H]1O)[C@H](O)CO)N1CCNCC1 [GALACTOSYLATEDPIPERAZINE] |  | > 50 |  |  |  | > 50 | > 50 |  |  | 
